APP 5'UTR act: activates APP 5'UTR luciferase reporter. 1% of 190,000 active. SH-SY5Y APP 5'UTR luciferase reporter, luminescence; zero percent = DMSO vehicle wells. AID 1276. activation, % at 2 µM;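 active = activation above a set limit, based on mean plus 3 SD of controls, cut at about 140% in these data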
STAT1 blocker: STAT1 signaling inhibition; NIH 3T3 STAT1-luciferase reporter, IFN-gamma, luminescence; inhibition, % at 5.5 µM; 0.35% of 200,000 active; AID 920;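 active = inhibition above a set limit, the mean inhibition across all tested compounds plus 3 SD, cut at about 34% in these data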
STAT1 act-1: STAT1 signaling activation | 2.6% of 200,000 active | activation (% of control), % at 5.5 µM | NIH 3T3 STAT1-luciferase reporter, IFN-gamma, luminescence; 100% = IFN-gamma alone, no compound;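 active = activation above the screen-wide mean activation plus 3 SD, cut at about 130% in these data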
STAT3 inh: reduces IL-6 driven STAT3 reporter signal | 0.89% of 190,000 active | U3A cells, IL-6 STAT3-luciferase reporter, luminescence; host cell line lacks STAT1 | inhibition, % at 5.5 µM;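 active = inhibition above the mean inhibition across all screened compounds plus 3 SD, cut at about 44% in these data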
NF-kB expr up: NF-kB expression increase, human neuronal cells. NF-kB reporter expression; active compounds read high. fold change at 12.5 µM. 1.6% of 190,000 active. AID 1239; in the data active = fold change above about 3.3
STAT3 act-1: activators of IL-6 induced STAT3 signaling; U3A cells, IL-6 STAT3-luciferase reporter, luminescence; 100% = signal with IL-6 EC80 alone; activation (% of control), % at 5.6 µM; 0.91% of 190,000 active; AID 871;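 active = activation above the screen-wide mean of compound activation plus 3 SD, cut at about 130% in these data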
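Material: STAT3-luciferase reporter U3A cells; Probe or stimulus: IL-6 (33 ng/mL); Incubation: compound pre-incubation 1 h before IL-6, then 6 h stimulation at 37 °C; Technique: luminescence from STAT3-driven luciferase reporter; Evaluation: % activation versus median of IL-6-stimulated wells; Controls: IL-6-only high control.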
STAT3 act-2: confirmation of STAT3 signaling activators | shares compounds with STAT3 act-1 | potentiation (% of control), % at 5.7 µM | U3A STAT3-luciferase reporter, IL-6 potentiation, luminescence; U3A cells lack STAT1; 100 means same as IL-6 alone | 64% of 1,200 active;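 active = percent activation of the STAT3 luciferase reporter above a set limit taken from the earlier primary screen, cut at about 130% in these data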
NFkB act 2: NF-kappaB activation in STAT3 activator counter-screen; shares compounds with STAT3 act-1; human cells, NF-kappaB reporter activation; activation (% of control), % at 5.7 µM; 11% of 1,200 active; in the data active = activation above about 120%;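 also: reporter induced by TNF-alpha stimulation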
STAT1 act-2: counter-screen for STAT3 activators: STAT1 activation | NIH 3T3 STAT1-luciferase reporter, IFN-gamma, luminescence | AID 1318 | shares compounds with STAT3 act-1 | activation (% of control), % at 5.7 µM | 13% of 1,200 active;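 active = activation above the solvent-only control well mean plus 3 SD, set per screening run, cut at about 120% in these data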
A number is an active result; n = inactive; x = not tested or not shown. An excerpt weighted towards active compounds, which were near 5.1% of everything screened.

SMILES	APP 5'UTR act	STAT1 blocker	STAT1 act-1	STAT3 inh	NF-kB expr up	STAT3 act-1	STAT3 act-2	NFkB act 2	STAT1 act-2
CCC(=O)N(Cc1ccco1)c1nc(C(=O)Nc2ccc(Cl)cc2)c(C)s1	n	n	n	n	n	n	x	x	x
c1ccc(C2=Nc3ccccc3NC(c3ccccc3)C2)cc1 (stereo not drawn)	n	n	n	n	n	n	x	x	x
Cc1cc(C(=O)NCCc2ccc(Cl)cc2)no1	n	n	n	n	n	n	x	x	x
CCCCc1n[nH]c2c1/C(=N/O)CC(c1ccccc1)C2 (stereo not drawn)	n	n	n	n	n	n	x	x	x
Cc1c(N=C2NC(=O)/C(=C/c3cccc([N+](=O)[O-])c3)S2)c(=O)n(-c2ccccc2)n1C	n	n	n	n	n	n	x	x	x
CC(=O)Nc1ccc(Nc2cc(-c3ccccc3)nc3ncnn23)cc1	n	n	n	n	n	n	x	x	x
CCN(CC)P(=O)(Nc1ccc(C)cc1Br)c1ccc(N(C)C)cc1NC(=O)c1ccco1 (stereo not drawn)	n	n	n	n	n	150	144	n	n
Cc1ccc(C)c(/C=N/Nc2ccccn2)c1	n	n	n	n	n	140	n	n	128
Cc1ccc(-c2cc(-c3cccs3)[nH]n2)c(O)c1	n	n	n	n	8.12	164.5	140.5	126.7	n
Cc1c(N/C(=N/S(=O)(=O)c2ccccc2)c2ccc(Cl)cc2)c(=O)n(-c2ccccc2)n1C	n	n	n	n	n	n	x	x	x
Cc1sc2c(c1C)CN(C(C)(C)C)CN2C(=O)c1ccccc1	n	n	n	n	n	142	n	n	n
CC(Nc1nc(-c2ccc3c(c2)NC(=O)CO3)cs1)c1ccccc1 (stereo not drawn)	n	n	n	n	n	n	x	x	x
N#CC1=C(N)n2c(s/c(=C\c3ccco3)c2=O)=C(C#N)C1c1ccco1 (stereo not drawn)	n	n	n	n	n	171	170	n	n
N#C/C(=C\Nc1ccccc1O)c1nc2ccccc2o1	n	n	n	n	n	165	183	n	n
COC(=O)c1ccc(CC(=O)c2ccc(O)cc2O)o1	n	n	n	n	n	n	x	x	x
CC(C)CCn1c(Sc2nc3ccccc3o2)nc2c1c(=O)[nH]c(=O)n2C	n	n	n	n	n	n	x	x	x
CC(Oc1ccc(F)cc1)C(=O)Nc1ccc2ccccc2c1 (stereo not drawn)	x	n	n	n	n	139.2	135.8	n	n
COc1cc(/C=N/NC(=O)c2nonc2C)ccc1O	n	n	n	n	n	n	x	x	x
CN(C)c1ccc(C2CC(c3ccccc3)=Nc3nc(-c4ccccc4)cn32)cc1 (stereo not drawn)	n	n	n	n	n	n	x	x	x
COc1ccccc1Cn1c(-c2ccco2)nc2nc3ccccc3nc21	n	n	n	n	x	n	x	x	x
O=C(Nc1ccccc1)c1ccc2ccccc2n1	179.0	n	n	n	6.63	152.5	187.7	141.3	176.3
Cc1cc(-c2sccc2Br)nc(-n2cccc2)n1	n	n	n	n	n	139	150	n	n
C1CC(CN2CCOCC2)CN(Cc2nc(CC3CC3)no2)C1 (stereo not drawn)	n	n	n	n	n	n	x	x	x
C/C=C/C=C/C(=O)Nc1nccs1	n	n	n	n	n	n	x	x	x
COc1ccccc1NC(=O)c1ccc(Cl)c(S(=O)(=O)N2CCOCC2)c1	n	n	n	n	n	n	x	x	x
SMILES	APP 5'UTR act	STAT1 blocker	STAT1 act-1	STAT3 inh	NF-kB expr up	STAT3 act-1	STAT3 act-2	NFkB act 2	STAT1 act-2
Cc1c(NC(=O)COC(=O)c2cc3c4ccccc4n(C)c3s2)c(=O)n(-c2ccccc2)n1C	n	n	n	n	n	158	136	n	n
Cc1sc2nc(N)sc2c1C	n	n	n	n	n	162	147	n	n
O=[N+]([O-])c1cnn(-c2nc(-c3ccccc3)cc(C(F)(F)F)n2)c1	n	n	n	n	n	n	x	x	x
CCCCN(C(=O)c1ccc(Cl)c([N+](=O)[O-])c1)c1c(N)n(CCC)c(=O)[nH]c1=O	n	n	n	n	n	n	x	x	x
CC(C)(C)N(Cc1ccccc1)C(=O)COC(=O)Cn1cnc2ccccc2c1=O	n	n	n	n	n	n	x	x	x
CCCCCn1c(=O)c(-c2nc3ccccc3[nH]2)c(O)c2ccccc21	n	n	n	n	n	n	x	x	x
CCN(CC)C(=O)Nc1cnc2ccccc2c1	n	n	n	n	n	n	x	x	x
Cc1nc(NC(=S)NC(=O)c2cccs2)ccc1Br	n	n	n	n	n	148	173	n	n
O=C(c1ccc(C(=O)N2CCCc3ccccc32)s1)N1CCCc2ccccc21	n	n	n	n	n	n	x	x	x
COc1ccc(C(C)=O)c2c1OCCO2	n	n	n	n	n	n	x	x	x
O=C(CCCn1c(=O)oc2ccccc21)N1CCc2ccccc2C1	n	n	n	n	n	161	152	n	n
C=CCn1c(SCC#N)nc2ccccc2c1=O	n	n	n	n	n	136.2	n	n	n
CS(=O)(=O)c1ccc(Sc2nc3ccccc3s2)c([N+](=O)[O-])c1	n	n	n	n	n	147	n	n	n
CCNc1nc(NC(C)(C)C)nc(SC(C(C)=O)C(C)=O)n1	n	n	n	n	n	140.5	n	n	n
Cc1ccc(-n2ncc3c(SCc4cccc(C)c4)ncnc32)cc1	n	n	n	n	n	n	x	x	x
CC(=O)Nc1ccc(S(=O)(=O)N2CC3(C)CC2CC(C)(C)C3)cc1 (stereo not drawn)	n	n	n	n	n	137	n	n	n
CC1COc2ccccc2N1C(=O)c1ccc(Cl)nc1 (stereo not drawn)	n	n	n	n	n	144.7	135.6	n	n
COc1cccc(OC)c1C(=O)NC(=S)Nc1ccc2c(c1)Cc1ccccc1-2	n	n	n	n	n	150	n	n	n
Fc1ccc(OCc2nc(-c3ccc(Br)o3)no2)c(F)c1	n	n	n	n	n	n	x	x	x
Cc1ccc(-n2c(=S)[nH]c3sc4c(c3c2=O)CCC4)cc1	n	n	n	n	n	137	n	n	n
Clc1nnc(N/N=C/c2ccccc2)c2ccccc12	n	n	n	n	n	159	163	124	163

Compound activity as filed in PubChem.
